Calls of active or inactive are those of the source. The calls are words filed in the database; no cut-off is given here.
Experiments:
SiHa [1] = assay: Antiproliferative activity against human SiHa cells after 48 hrs by MTT assay; format: functional, cell-based
[2] = target: T1, Nucleoside diphosphate kinase B (Homo sapiens, UniProt P22392); assay: Binding affinity to NM23-H2 in human SiHa cells assessed as disruption of protein interaction with c-myc G-quadruplex DNA by measuring decrease in c-MYC protein expresson at 2 uM after 48 hrs by Western blot analysis; format: cell-based
T1 sequence (P22392 whole entry): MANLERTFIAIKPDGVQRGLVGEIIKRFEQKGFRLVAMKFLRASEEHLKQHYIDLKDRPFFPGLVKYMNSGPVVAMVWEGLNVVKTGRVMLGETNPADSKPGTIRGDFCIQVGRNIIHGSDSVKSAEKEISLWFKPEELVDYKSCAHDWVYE
Summary of the method: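 SiHa cells treated 48 h; lysates (30 μg) on 10% SDS-PAGE, nitrocellulose, anti-c-MYC overnight at 4 °C, HRP secondary, chemiluminescence; β-actin internal control; three repeats.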

[3] = target: T1, Nucleoside diphosphate kinase B; assay: Binding affinity to N-terminal NT-647-NHS labeled NM23-H2 (unknown origin) after 30 mins by MST analysis
Summary of the method: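 NM23-H2 N-terminally labeled with RED-NHS dye (20 μM protein, 30 min dark, RT), free dye removed; 200 nM labeled protein with compound from 500 μM, 16 twofold steps, 30 min RT in 50 mM Tris-HCl pH 7.4, 150 mM NaCl, 10 mM MgCl2, 0.05% Tween-20; KD at half-plateau.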

[4] = Binding affinity to biotin-labeled Pu22 c-myc G-quadruplex DNA (unknown origin) by SPR analysis
[5] = target: T1, Nucleoside diphosphate kinase B; assay: Binding affinity to NM23-H2 (unknown origin) by SPR analysis
[6] = Binding affinity to biotin-labeled 18-mer duplex DNA hairpin (unknown origin) at 40 uM after 30 mins by SPR analysis
[7] = Binding affinity to Htg21 telomeric G-quadruplex DNA (unknown origin) at 40 uM after 30 mins by SPR analysis
[8] = target: T1, Nucleoside diphosphate kinase B; assay: Binding affinity to NM23-H2 in human SiHa cells assessed as disruption of protein interaction with c-myc G-quadruplex DNA by measuring decrease in c-MYC mRNA level at 2 uM after 9 hrs by RT-PCR analysis; format: cell-based
Summary of the method: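 SiHa cells treated at 0, 0.5, 1.0, 2.0 μM for 9 h; TRIzol RNA, 1.5 μg reverse-transcribed with oligo(dT); semiquantitative PCR, 30 cycles, 58 °C annealing; bands normalized to β-actin, untreated 100%; three repeats.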

SiHa [9] = assay: Antitumor activity against human SiHa cells xenografted in BALB/C nude mouse assessed as tumor weight at 1 mg/kg, ip administered daily after 3 weeks (reference value: 511.6 mg); format: functional
SiHa [10] = assay: Antitumor activity against human SiHa cells xenografted in BALB/C nude mouse assessed as tumor growth inhibition at 1 mg/kg, ip administered daily after 3 weeks relative to control; format: functional; settings: 504 h, read-out: TGI
Mus musculus = assay: Toxicity in BALB/C nude mouse xenografted with human SiHa cells assessed as change in body weight at 1 mg/kg, ip administered daily after 3 weeks; format: organism-based; settings: in vivo, 504 h
Summary of the method: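 SiHa cells implanted in the right armpit of BALB/c nu/nu mice. At approximately 50 mm3, mice randomized (n = 8/group) to vehicle, compound 2.5 or 5.0 mg/kg, or doxorubicin 1.0 mg/kg, given ip daily for 3 weeks. Body weight and signs of pain, distress or discomfort monitored; tumors excised and weighed. Data given as mean ± SEM, t test against vehicle.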

[11] = target: T1, Nucleoside diphosphate kinase B; assay: Binding affinity to NM23-H2 (unknown origin) assessed as ratio of Kd for protein interaction with biotin-labeled Pu22 c-myc G-quadruplex DNA in presence and absence of compound after 1 hr by ELISA

Which IC50 (SiHa [1]) does the source give for `O=C(NCCCN1CCCC1)c1ccc(/C=C2\CCn3c2nc2cc(NCCN4CCCC4)c(F)cc2c3=O)cc1` here?
The IC50 was 16.4 µM.

What about the Activity [2] of the same compound?
Its Activity is “Active”.

And the Kd [3]?
Its Kd is 18 µM.

What about the Kd [4] of the same compound?
The Kd was 2700 nM.

And the Kd [5]?
The Kd was 19.8 µM.

And the Activity [6]?
The Activity was “inactive”.

And the Activity [7]?
The Activity was “inactive”.

What about the Activity [8] of the same compound?
The Activity was “Active”.

Which results are given for `COc1cccc2c1C(=O)c1c(O)c3c(c(O)c1C2=O)C[C@@](O)(C(=O)CO)C[C@@H]3O[C@H]1C[C@H](N)[C@H](O)[C@H](C)O1` [DOXORUBICIN]?
Activity (SiHa [9]): 165.9 mg; inhibition in vivo at 1 mg/kg (SiHa [10]): 67.6%; Activity (Mus musculus): Toxic

Which Activity [2] does the source give for `O=C(CCN1CCCC1)Nc1ccc(/C=C2\CCCn3c2nc2cc(NC(=O)CCN4CCCC4)ccc2c3=O)cc1` here?
Its Activity is “Active”.

And the Kd [3]?
Its Kd is 24.6 µM.

What about the Kd [5] of the same compound?
Its Kd is 10.4 µM.

What about the Activity [6] of the same compound?
The Activity was “inactive”.

What about the Activity [7] of the same compound?
Its Activity is “inactive”.

And the Activity [8]?
The Activity was “Active”.

And the Ratio [11]?
The Ratio was 2.3.

Source: ChEMBL document CHEMBL4017489, “Design, Synthesis, and Evaluation of New Selective NM23-H2 Binders as c-MYC Transcription Inhibitors via Disruption of the NM23-H2/G-Quadruplex Interaction” (J Med Chem, 2017)
